To fix the notation:
B1: Osa-1-4 twister ribozyme (parent)
chain: CCGCCUAACACUGCCAAUGCCGGUCCCAAGCCCGGAUAAAAGUGGAGGGGGCGG

In the series the parent is B1. The series is described as follows: self-cleavage, relative activity (ratio to wild type); higher = more cleavage; co-transcriptional. Summed up: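 The 48 positions downstream of the cleavage site in a 54-nucleotide Oryza sativa twister ribozyme template were synthesised at 97 % wild-type base and 1 % of each other base. The template was transcribed in vitro at 37 °C for 2 h, with self-cleavage allowed during transcription. Reads with or without upstream sequence after deep sequencing marked cleavage status, and relative activity is fraction cleaved normalised to wild type.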
For the variant CCGCCUAAUACUGCCAAUGCCGGUCCCAAGCCCGGAUAAAAGUGGAGGGGGCGG, the self-cleavage was determined as 0.78.
In the case of CCGCCUAAUACUGCCAAUGCCGGUCCCAAGCCCGGAUAAAAGUGGAGUGGGCGG it was 0.03; in that of CCGCCUAAUACUGCCAAUGCCGGUCCCAAGCCCGGAUAAAAGUGGAGAGGGCGG, 0.03; in that of CCGCCUAAUACUGCCAAUGCCGGUCCCAAGCCCGGAUAAAAGUGGAGCGGGCGG, 0.04.
With CCGCCUAAUACUGCCAAUGCCGGUCCCAAGCCCGUAUAAAAGUGGAGGGGGCGG the figure was 0.59; with CCGCCUAAUACUGCCAAUGCCGGUCCCAAGCCCGCAUAAAAGUGGAGGGGGCGG, 0.21; with CCGCCUAAUACUGCCAAUGCCGGUCCCAAGCCCGAAUAAAAGUGGAGGGGGCGG, 0.53.
With CCGCCUAAUACUGCCAAUGCCGGUCCCAAGCCCGGAUAAAAUUGGAGGGGGCGG the figure was 0.04; with CCGCCUAAUACUGCCAAUGCCGGUCCCAAGCCCGGAUAAAAAUGGAGGGGGCGG, 0.09; with CCGCCUAAUACUGCCAAUGCCGGUCCCAAGCCCGGAUAAAACUGGAGGGGGCGG, 0.04.
CCGCCUAAUACUGCCAAUGCCGGUCCCAAGCCCGGAUAAAAGUGGAGGGGGCUG: the self-cleavage is 0.17.
With CCGCCUAAUACUGCCAAUGCCGGUCCCAAGCCCGGAUAAAAGUGGAGGGGGCCG the figure was 0.05; with CCGCCUAAUACUGCCAAUGCCGGUCCCAAGCCCGGAUAAAAGUGGAGGGGGCAG, 0.63.
CCGCCUAACCCUGCCUAUGCCGGUCCCAAGCCCGGAUAAAAGUGGAGGGGGCGG: the self-cleavage came out at 0.08.
Turning to CCGCCUAACCCUGCCGAUGCCGGUCCCAAGCCCGGAUAAAAGUGGAGGGGGCGG, the self-cleavage is 0.14.
In the case of CCGCCUAACCCUGCCCAUGCCGGUCCCAAGCCCGGAUAAAAGUGGAGGGGGCGG it was 0.09; in that of CCGCCUAACCCUGCCAAUGCCGGUCCCCAGCCCGGAUAAAAGUGGAGGGGGCGG, 0.08; in that of CCGCCUAACCCUGCCAAUGCCGGUCCCGAGCCCGGAUAAAAGUGGAGGGGGCGG, 0.03.
With CCGCCUAACCCUGCCAAUGCCGGUCCCUAGCCCGGAUAAAAGUGGAGGGGGCGG the figure was 0.05; with CCGCCUAAGACUGCCAAUGCCGGCCCCAAGCCCGGAUAAAAGUGGAGGGGGCGG, 0.1.
Consider CCGCCUAAGACUGCCAAUGCCGGGCCCAAGCCCGGAUAAAAGUGGAGGGGGCGG, for which the self-cleavage is 0.04.
With CCGCCUAAGACUGCCAAUGCCGGACCCAAGCCCGGAUAAAAGUGGAGGGGGCGG, the self-cleavage came out at 0.08.
As for CCGCCUAAGACUGCCAAUGCCGGUCCCAAGCCCGGAAAAAAGUGGAGGGGGCGG, the self-cleavage was found to be 0.76.
In the case of CCGCCUAAGACUGCCAAUGCCGGUCCCAAGCCCGGAGAAAAGUGGAGGGGGCGG it was 0.92; in that of CCGCCUAAGACUGCCAAUGCCGGUCCCAAGCCCGGACAAAAGUGGAGGGGGCGG, 0.94.
As to CCGCCUAAUACUGCCAAUGCCGGUCCCAAGCCCGGAUAAAAGUGGACGGGGCGG, the self-cleavage is 0.02.
On to CCGCCUAAUACUGCCAAUGCCGGUCCCAAGCCCGGAUAAAAGUGGAUGGGGCGG, for which the self-cleavage turned out to be 0.06.
In the case of CCGCCUAAUACUGCCAAUGCCGGUCCCAAGCCCGGAUAAAAGUGGAAGGGGCGG it was 0.06; in that of CCGCCUAAUACUGCCAAUGCCGGUCCCAAGCCCGGAUAAAAGUGGAGGGGGCGA, 0.69.
With CCGCCUAAUACUGCCAAUGCCGGUCCCAAGCCCGGAUAAAAGUGGAGGGGGCGC the figure was 0.71; with CCGCCUAAUACUGCCAAUGCCGGUCCCAAGCCCGGAUAAAAGUGGAGGGGGCGU, 0.72; with CCGCCUAACCCUGCCAGUGCCGGUCCCAAGCCCGGAUAAAAGUGGAGGGGGCGG, 0.1.
With CCGCCUAACCCUGCCAUUGCCGGUCCCAAGCCCGGAUAAAAGUGGAGGGGGCGG the figure was 0.08.
For CCGCCUAACCCUGCCACUGCCGGUCCCAAGCCCGGAUAAAAGUGGAGGGGGCGG, the self-cleavage was determined as 0.03.
CCGCCUAAGACUGCCAACGCCGGUCCCAAGCCCGGAUAAAAGUGGAGGGGGCGG: the self-cleavage is 0.66.
For CCGCCUAAGACUGCCAAAGCCGGUCCCAAGCCCGGAUAAAAGUGGAGGGGGCGG, the self-cleavage was found to be 0.85.
Turning to CCGCCUAAGACUGCCAAGGCCGGUCCCAAGCCCGGAUAAAAGUGGAGGGGGCGG, the self-cleavage came to 0.73.
In the case of CCGCCUAAUACCGCCAAUGCCGGUCCCAAGCCCGGAUAAAAGUGGAGGGGGCGG it was 0.05; in that of CCGCCUAAUACAGCCAAUGCCGGUCCCAAGCCCGGAUAAAAGUGGAGGGGGCGG, 0.24; in that of CCGCCUAAUACGGCCAAUGCCGGUCCCAAGCCCGGAUAAAAGUGGAGGGGGCGG, 0.06.
With CCGCCUAAUACUGCCAAGGCCGGUCCCAAGCCCGGAUAAAAGUGGAGGGGGCGG the figure was 0.57; with CCGCCUAAUACUGCCAACGCCGGUCCCAAGCCCGGAUAAAAGUGGAGGGGGCGG, 0.53.
In the case of CCGCCUAAUACUGCCAAAGCCGGUCCCAAGCCCGGAUAAAAGUGGAGGGGGCGG it was 0.6; in that of CCGCCUAAUACUGCCAAUGCCGGUCCCAAGCCCGGAUAAAAGUGGAGGGCGCGG, 0.73; in that of CCGCCUAAUACUGCCAAUGCCGGUCCCAAGCCCGGAUAAAAGUGGAGGGUGCGG, 0.86.
Consider CCGCCUAAUACUGCCAAUGCCGGUCCCAAGCCCGGAUAAAAGUGGAGGGAGCGG, for which the self-cleavage was 0.28.
With CCGCCUAAUACUGCCAAUGCCGGUCCCAAGCCCGGAUAAAAGUGGAGGCGGCGG, the self-cleavage was determined as 0.04.
With CCGCCUAAUACUGCCAAUGCCGGUCCCAAGCCCGGAUAAAAGUGGAGGAGGCGG the figure was 0.06.
On to CCGCCUAAUACUGCCAAUGCCGGUCCCAAGCCCGGAUAAAAGUGGAGGUGGCGG, for which the self-cleavage came to 0.05.
Consider CCGCCUAAUACUGCCAAUGCCGGUCCCAAGCCCGGAUAAAAGUAGAGGGGGCGG, for which the self-cleavage is 0.76.
With CCGCCUAAUACUGCCAAUGCCGGUCCCAAGCCCGGAUAAAAGUUGAGGGGGCGG the figure was 0.69; with CCGCCUAAUACUGCCAAUGCCGGUCCCAAGCCCGGAUAAAAGUCGAGGGGGCGG, 0.67.
In the case of CCGCCUAAUACUGCCAAUGCCGGUCCCAAGCCCGGACAAAAGUGGAGGGGGCGG it was 0.82; in that of CCGCCUAAUACUGCCAAUGCCGGUCCCAAGCCCGGAAAAAAGUGGAGGGGGCGG, 0.4; in that of CCGCCUAAUACUGCCAAUGCCGGUCCCAAGCCCGGAGAAAAGUGGAGGGGGCGG, 0.85.
In the case of CCGCCUAAGACGGCCAAUGCCGGUCCCAAGCCCGGAUAAAAGUGGAGGGGGCGG it was 0.11; in that of CCGCCUAAGACCGCCAAUGCCGGUCCCAAGCCCGGAUAAAAGUGGAGGGGGCGG, 0.1; in that of CCGCCUACCCCUGCCAAUGCCGGUCCCAAGCCCGGAUAAAAGUGGAGGGGGCGG, 0.15.
As to CCGCCUAGCCCUGCCAAUGCCGGUCCCAAGCCCGGAUAAAAGUGGAGGGGGCGG, the self-cleavage is 0.06.
With CCGCCUAUCCCUGCCAAUGCCGGUCCCAAGCCCGGAUAAAAGUGGAGGGGGCGG the figure was 0.04; with CCGCCUAACCCUGCCAAUGCCGGUCCCAAGCCCGGAUAAAAGUGGAGGGGGCGG, 0.12.
Regarding CCGCCUAAUACUGCCAAUGCCGGGCCCAAGCCCGGAUAAAAGUGGAGGGGGCGG, the self-cleavage is 0.01.
With CCGCCUAAUACUGCCAAUGCCGGCCCCAAGCCCGGAUAAAAGUGGAGGGGGCGG the figure was 0.06.
Consider CCGCCUAAUACUGCCAAUGCCGGACCCAAGCCCGGAUAAAAGUGGAGGGGGCGG, for which the self-cleavage worked out at 0.06.
CCGCCUAAUACUGCCAAUGCCGGUCCCAAGCCCGGAUAAAAGUGGAGGGGACGG: the self-cleavage is 0.28.
For CCGCCUAAUACUGCCAAUGCCGGUCCCAAGCCCGGAUAAAAGUGGAGGGGUCGG, the self-cleavage stood at 0.11.
On to CCGCCUAAUACUGCCAAUGCCGGUCCCAAGCCCGGAUAAAAGUGGAGGGGCCGG, for which the self-cleavage worked out at 0.04.
With CCGCCUAAUACUGCCAAUGCCGGUCCCAAGCCCGGAUAAAAGUGUAGGGGGCGG the figure was 0.04; with CCGCCUAAUACUGCCAAUGCCGGUCCCAAGCCCGGAUAAAAGUGAAGGGGGCGG, 0.06; with CCGCCUAAUACUGCCAAUGCCGGUCCCAAGCCCGGAUAAAAGUGCAGGGGGCGG, 0.03.
In the case of CCGCCUAAUACUGCCAAUGCCGCUCCCAAGCCCGGAUAAAAGUGGAGGGGGCGG it was 0.03; in that of CCGCCUAAUACUGCCAAUGCCGUUCCCAAGCCCGGAUAAAAGUGGAGGGGGCGG, 0.03; in that of CCGCCUAAUACUGCCAAUGCCGAUCCCAAGCCCGGAUAAAAGUGGAGGGGGCGG, 0.12.
Take CCGCCUAAUACUGCCAAUCCCGGUCCCAAGCCCGGAUAAAAGUGGAGGGGGCGG: the self-cleavage was 0.05.
With CCGCCUAAUACUGCCAAUUCCGGUCCCAAGCCCGGAUAAAAGUGGAGGGGGCGG the figure was 0.08; with CCGCCUAAUACUGCCAAUACCGGUCCCAAGCCCGGAUAAAAGUGGAGGGGGCGG, 0.26.
For the variant CCGCCUAAUACUGCCAAUGCCGGUCCCAAGCCCUGAUAAAAGUGGAGGGGGCGG, the self-cleavage was found to be 0.28.
Take CCGCCUAAUACUGCCAAUGCCGGUCCCAAGCCCAGAUAAAAGUGGAGGGGGCGG: the self-cleavage was found to be 0.41.
With CCGCCUAAUACUGCCAAUGCCGGUCCCAAGCCCCGAUAAAAGUGGAGGGGGCGG, the self-cleavage was determined as 0.11.
Take CCGCCUAAUACUGCCAAUGCCGGUCCCAAGCCCGGAUAAAAGCGGAGGGGGCGG: the self-cleavage turned out to be 0.16.
In the case of CCGCCUAAUACUGCCAAUGCCGGUCCCAAGCCCGGAUAAAAGAGGAGGGGGCGG it was 0.68; in that of CCGCCUAAUACUGCCAAUGCCGGUCCCAAGCCCGGAUAAAAGGGGAGGGGGCGG, 0.4; in that of CCGCCUAAUACUGCCAAUGCCUGUCCCAAGCCCGGAUAAAAGUGGAGGGGGCGG, 0.26.
In the case of CCGCCUAAUACUGCCAAUGCCCGUCCCAAGCCCGGAUAAAAGUGGAGGGGGCGG it was 0.03.
With CCGCCUAAUACUGCCAAUGCCAGUCCCAAGCCCGGAUAAAAGUGGAGGGGGCGG the figure was 0.68; with CCGCCUAAUACUUCCAAUGCCGGUCCCAAGCCCGGAUAAAAGUGGAGGGGGCGG, 0.01; with CCGCCUAAUACUCCCAAUGCCGGUCCCAAGCCCGGAUAAAAGUGGAGGGGGCGG, 0.01.
For the variant CCGCCUAAUACUACCAAUGCCGGUCCCAAGCCCGGAUAAAAGUGGAGGGGGCGG, the self-cleavage came out at 0.04.
In the case of CCGCCUUACCCUGCCAAUGCCGGUCCCAAGCCCGGAUAAAAGUGGAGGGGGCGG it was 0.06.
With CCGCCUGACCCUGCCAAUGCCGGUCCCAAGCCCGGAUAAAAGUGGAGGGGGCGG the figure was 0.06.
As for CCGCCUCACCCUGCCAAUGCCGGUCCCAAGCCCGGAUAAAAGUGGAGGGGGCGG, the self-cleavage came out at 0.04.
With CCGCCUAAUACUGCCAAUGCCGGUCCCAAACCCGGAUAAAAGUGGAGGGGGCGG the figure was 0.02; with CCGCCUAAUACUGCCAAUGCCGGUCCCAACCCCGGAUAAAAGUGGAGGGGGCGG, 0.03.
With CCGCCUAAUACUGCCAAUGCCGGUCCCAAUCCCGGAUAAAAGUGGAGGGGGCGG the figure was 0.02.
In the case of CCGCCUAAGACUGCCAAUGCCGGUCCCAAGCCCGGAUAAAAGGGGAGGGGGCGG it was 0.21.
As for CCGCCUAAGACUGCCAAUGCCGGUCCCAAGCCCGGAUAAAAGCGGAGGGGGCGG, the self-cleavage amounted to 0.16.
With CCGCCUAAGACUGCCAAUGCCGGUCCCAAGCCCGGAUAAAAGAGGAGGGGGCGG the figure was 0.87.

Source of the values: the RNAGym collection of RNA variant scans (doi:10.1002/anie.201605470).
